The source made the active and inactive calls. No cut-off for these calls is given here.
Columns and labels:
[1] = system: Vibrio harveyi; assay: Growth inhibition of Vibrio harveyi MM32 at 0.1 mM after 5 hrs; format: organism-based; details: in vivo, 100 µM
[2] = target: T1, Autoinducer 2-binding periplasmic protein LuxP (Vibrio harveyi, UniProt P54300); assay: Agonist activity at Vibrio harveyi MM32 LuxP receptor assessed as induction of bioluminescence after 5 hrs 30 mins; format: functional
Method in brief: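 MM32 reporter grown in AB medium; compounds serially diluted in 0.01 M H2SO4 water, without added DPD. Light counted as cpm after 5 h 30 min at 30 °C. EC50 from four-parameter sigmoidal fit by non-linear least squares; error bars are standard deviations.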

[3] = target: Autoinducer 2-binding periplasmic protein LuxP (Vibrio harveyi) (UniProt P54300); assay: (§1) Binding affinity to Vibrio harveyi CFP/YFP-tagged LuxP receptor assessed as decrease in FRET ratio
Method in brief: (§2)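 Purified CFP-LuxP-YFP chimera, 12.5 µg ml⁻¹, in 25 mM sodium phosphate pH 8, 35 mM NaCl, 1 mM borate; serially diluted compounds (in 0.01 M H2SO4 water), 2.5 µl into 280 µl reaction. FRET ratio 527/485 nm; lower ratio indicates binding. EC50 from dose series; standard deviations shown.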

[4] = target: T1, Autoinducer 2-binding periplasmic protein LuxP; assay: as §1; method in brief: as §2
[5] = system: Escherichia coli; assay: Agonist activity at LsrB receptor in LsrF-, LsrG-, luxS-deficient Escherichia coli KX1446 assessed as induction of lsr gene expression at 150 uM after 4.5 to 5 hrs by LacZ reporter gene assay; format: functional
Method in brief: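 E. coli KX1446 carrying lsr-lacZ fusion grown in LB; analog diluted from 2 mM stock in 0.01 M H2SO4, final 150 μM, no DPD added. Acid-water and AI-2 controls per series; triplicate independent cultures.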

[6] = target: T1, Autoinducer 2-binding periplasmic protein LuxP; assay: Agonist activity at Vibrio harveyi LuxP receptor; format: functional
[7] = Inhibition of […]-deficient Salmonella Typhimurium Met844 Quorum sensing system by lacZ reporter gene assay; design: species or system Salmonella enterica subsp. enterica serovar Typhimurium
[8] = target: T1, Autoinducer 2-binding periplasmic protein LuxP; assay: Antagonist activity at Vibrio harveyi MM32 LuxP receptor assessed as decrease in receptor agonist DPD-induced bioluminescence after 5 hrs 30 mins; format: functional
Method in brief: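 V. harveyi MM32 in AB medium with 0.1 μM DPD plus serial dilutions of test compound (in 0.01 M H2SO4 water). Luminescence read as cpm after 5 h 30 min at 30 °C; IC50 by four-parameter sigmoidal non-linear least-squares fitting.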

[9] = system: Escherichia coli; assay: Agonist activity at LsrB receptor in LsrF-, LsrG-, luxS-deficient Escherichia coli KX1446 assessed as increase in receptor agonist DPD-induced lsr gene expression at 15 uM after 4.5 to 5 hrs by LacZ reporter gene assay; format: functional
Method in brief: (§3)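 E. coli lsr-lacZ reporter KX1446 in LB with overnight culture aliquot; analogs at final 15 or 150 μM added from 2 mM stocks in 0.01 M H2SO4, with 20 µM DPD present. Acid-water and AI-2 controls.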

[10] = system: Escherichia coli; assay: Agonist activity at LsrB receptor in LsrF-, LsrG-, luxS-deficient Escherichia coli KX1446 assessed as increase in receptor agonist DPD-induced lsr gene expression at 150 uM after 4.5 to 5 hrs by LacZ reporter gene assay; format: functional; method in brief: as §3

T1 sequence (P54300 whole entry): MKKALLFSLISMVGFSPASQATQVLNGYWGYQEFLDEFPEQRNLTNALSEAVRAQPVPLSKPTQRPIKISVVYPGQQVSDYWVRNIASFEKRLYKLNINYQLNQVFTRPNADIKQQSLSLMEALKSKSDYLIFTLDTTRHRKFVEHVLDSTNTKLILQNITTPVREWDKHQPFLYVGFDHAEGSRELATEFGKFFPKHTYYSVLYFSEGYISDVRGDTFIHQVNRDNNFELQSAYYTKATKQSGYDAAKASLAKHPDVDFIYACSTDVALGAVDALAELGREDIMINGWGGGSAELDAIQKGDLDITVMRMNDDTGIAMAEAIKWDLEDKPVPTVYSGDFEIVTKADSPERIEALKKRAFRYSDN
Chain of Autoinducer 2-binding periplasmic protein LuxP (Vibrio harveyi) (P54300 whole entry): as above

| SMILES | growth inhibition (GI) [1] | EC50 [2] [µM] | Activity [3] | EC50 [4] [µM] | Activity [5] | EC50 [6] [µM] | IC50 [7] [µM] | IC50 [8] [µM] | Activity [9] | Activity [10] |
| --- | --- | --- | --- | --- | --- | --- | --- | --- | --- | --- |
| CC(=O)C(=O)[C@H](O)[C@H](C)O | Toxic | 26.5 | Dose-dependent effect | 10 | inactive | – | – | – | – | – |
| CC(=O)C(=O)[C@H](O)CO | – | – | – | – | – | 30 | – | – | – | – |
| CC(=O)C(=O)[C@@H](O)[C@@H](C)O (single isomer, unassigned) | Toxic | 0.65 | Dose-dependent effect | 0.14 | inactive | – | – | – | – | – |
| CCCCCC(=O)C(=O)[C@@H](O)CO | – | – | – | – | – | – | 5 | – | – | – |
| CC(=O)C(=O)[C@@H](O)CO | Toxic | 0.076 | – | 0.032 | – | – | – | – | – | – |
| O=C(C(=O)C(F)(F)F)[C@@H](O)CO | – | – | – | – | – | 30 | – | – | – | – |
| CC(=O)C(=O)[C@H](O)[C@@H](C)O | Toxic | 19.5 | Dose-dependent effect | 11.6 | inactive | – | – | 160 | inactive | inactive |
| CC(=O)C(=O)[C@@H](O)[C@H](C)O | Toxic | 6.21 | Dose-dependent effect | 1.87 | inactive | – | – | 57.5 | Active | Active |

— ChEMBL document CHEMBL1938309, “Stereochemical diversity of AI-2 analogs modulates quorum sensing in Vibrio harveyi and Escherichia coli” (Bioorg Med Chem, 2012)
